# Bioassay records: PubChem, several laboratories
# Runt-SMMHC FRET = inhibitors of RUNX1 Runt–CBFb-SMMHC binding, primary screen, biochemical, FRET, Cerulean-Runt, Venus-CBFb-SMMHC, uHTS. Cerulean-Runt/Venus-CBFb-SMMHC FRET ratio 530/480, 1 h. AID 1434, 2008. inhibition, % at 20 µM. Runt-related transcription factor 1 (Homo sapiens) + Core-binding factor subunit beta …. 220,000 tested, 0.74% active;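 active = mean inhibition across duplicate retests at 20 µM reaching about 50%, limit read from the data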;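 note: 0% = DMSO wells and 100% = wells with excess untagged CBFb-SMMHC; inhibitors lower the FRET ratio by blocking Runt binding to CBFb-SMMHC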
# RanGTP-Imp inh = inhibitors of RanGTP-importin-beta interaction, primary screen, biochemical, FRET, CFP-Ran, YFP-importin-beta, homogeneous | inhibition, % (concentration not given with the values) | cell-free CFP-Ran/YFP-importin-beta FRET ratio | Ran GTPase (GTP-bound) - importin-beta complex | 300,000 tested, 1.1% active;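 active = more than half of the replicate wells show a fall in the fluorescence ratio signal beyond about 16%, limit read from the data, passing the limit was not always enough; inconclusive = exactly half of the replicate wells pass the set limit; inactive = fewer than half of replicates pass the limit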;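 note: 0% = DMSO wells and 100% = Ran loaded with GDP instead of GTP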
# Hck-Nef inh = inhibitors of Nef-activated human Hck kinase, primary screen, biochemical, Z-Lyte FRET, 384-well, Hck-YEEI; Tyrosine-protein kinase HCK (Homo sapiens), P08631; 220,000 tested, 0.68% active; inhibition, % at 20 µM; Recombinant Hck-YEEI plus Nef, Z-Lyte FRET kinase assay; AID 463187, 2010;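 active = Hck-Nef kinase inhibition above about 50%, limit read from the data; inactive = inhibition below that limit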;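 note: 0% = DMSO with Hck plus Nef and 100% = Hck alone without Nef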
# Target sequence (P08631 whole entry, looked up): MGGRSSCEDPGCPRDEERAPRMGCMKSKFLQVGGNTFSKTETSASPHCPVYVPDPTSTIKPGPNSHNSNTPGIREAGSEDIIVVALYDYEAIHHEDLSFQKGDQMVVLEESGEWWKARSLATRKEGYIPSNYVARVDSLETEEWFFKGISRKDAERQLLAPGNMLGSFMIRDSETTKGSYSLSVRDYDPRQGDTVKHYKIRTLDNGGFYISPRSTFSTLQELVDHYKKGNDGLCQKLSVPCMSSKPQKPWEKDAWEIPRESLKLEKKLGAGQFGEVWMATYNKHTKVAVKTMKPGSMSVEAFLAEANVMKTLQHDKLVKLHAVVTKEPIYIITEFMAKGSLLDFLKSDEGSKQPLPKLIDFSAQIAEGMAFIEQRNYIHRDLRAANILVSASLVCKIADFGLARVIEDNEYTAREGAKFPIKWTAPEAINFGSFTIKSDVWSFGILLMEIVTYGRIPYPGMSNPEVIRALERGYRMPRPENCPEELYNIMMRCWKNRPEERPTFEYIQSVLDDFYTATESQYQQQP
# Runt-CBFb FRET = inhibitors of RUNX1 Runt–CBFb binding, primary screen, biochemical, FRET, Cerulean-Runt, Venus-CBFb, uHTS; Runt-related transcription factor 1 (Homo sapiens) + Core-binding factor subunit beta …; 220,000 tested, 0.46% active; inhibition, % at 20 µM; AID 1496, 2009; Cerulean-Runt/Venus-CBFb FRET ratio 530/480, 1 h;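 active = inhibition over about 50% at 20 µM in the single-dose screen, limit read from the data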;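 note: 0% = DMSO wells and 100% = excess unlabeled CBFb competitor control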
#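 Assay system: Cerulean-tagged RUNX1 Runt domain (FRET donor) fusion protein / Amount: 100 nM each of Venus-CBFb and Cerulean-Runt domain / Medium: Tris buffer pH 7.5 with salts and BSA / Also added: Venus-CBFb 100 nM / Schedule: 1 h complex formation plus 1 h compound treatment, room temperature / Signal: FRET fluorescence / Read-out: loss of energy transfer signal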
# Hck Nef conf = retest of Hck:Nef kinase inhibitor hits, confirmation, biochemical, Z-Lyte FRET, 384-well, p-Tyr peptide counterscreen; shares compounds with Hck-Nef inh; Recombinant Hck-YEEI:Nef, Z-Lyte FRET kinase assay; calls only at 10 µM; 1,300 tested, 28% active; AID 463188, 2010;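 active = average inhibition of at least 50%, with Z-scores no higher than 3 in both the phospho-tyrosine peptide and fluorescence counterscreens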
# Starred values were filed as active, the others as inactive; i = inactive; ? = inconclusive; . = no result shown; + = active, no number. Most compounds without a hit are left out; they make up all but 1.7% or so of the library.
SMILES,Runt-SMMHC FRET,RanGTP-Imp inh,Hck-Nef inh,Runt-CBFb FRET,Hck Nef conf
Cc1ccc(CNC(=O)CS(=O)(=O)c2cn(CC(=O)N3CCOCC3)c3ccccc23)cc1,.,0.1,.,.,.
CC(Oc1ccc(-n2cnnn2)cc1)C(=O)O (centres undefined),-5.1,-1.5,75.0*,1.0,i
CC(c1ccccc1)n1c(N2CCN(C)CC2)nc2c1c(=O)[nH]c(=O)n2C (centres undefined),.,2.0,.,.,.
COCC(C)OC(=O)/C(C#N)=C\c1coc2ccc(C)cc2c1=O (centres undefined),-66.2,.,97.9*,-43.2,+
CCCNC(=O)COC(=O)c1cc2c(=O)n3ccccc3nc2s1,120.8*,6.2,51.2*,83.1*,i
COc1ccccc1NC(=O)NC1(C)CCS(=O)(=O)C1 (centres undefined),.,9.2,.,.,.
C=CCn1cc(/C=C2/NC(=O)NC2=O)c2ccccc21,-8.3,-1.6,61.2*,2.6,i
O=C(NCc1ccco1)c1ccc2ccccc2n1,0.4,-3.0,12.1,-8.2,.
CSc1n[nH]c2nc3c(c(=O)n12)C1(CCCC1)Cc1ccccc1-3,49.8,13.6,-2.6,21.7,.
O=C1CCCC2=C1C(c1cccc(O)c1)c1c(ccc3ncccc13)N2 (centres undefined),2.2,1.7,64.9*,4.0,i
O=C(Nc1ccc2c(c1)C(=O)NC2=O)c1cccc(C(F)(F)F)c1,.,0.9,.,.,.
S=c1[nH]nc(-c2ccco2)n1/N=C/C=C/c1ccco1,38.7,-0.8,2.1,49.6,.
Cn1cccc1Cc1nnc(SCC(=O)NCC2CCCO2)n1C (centres undefined),-3.4,2.5,-2.6,1.3,.
Cc1ccc(CNC(=O)c2oc3ccc(S(=O)(=O)N4CCC5(CC4)OCCO5)cc3c2C)cc1,0.8,-4.2,-0.2,-11.1,.
Cc1cccc(Nc2sc(C(=O)c3cc4cc(Cl)ccc4o3)c(N)c2C#N)c1,-114.0,1.6,56.1*,-12.1,i
CC(=O)/C(=C(/O)c1ccccc1)c1nc2ccccc2[nH]1,2.8,5.1,124.4*,-1.5,+
COc1ccc(-c2cnnn2-c2ccc(NC(=O)c3ccc(S(=O)(=O)N4CCCCC4)cc3)cc2)cc1,5.6,2.7,-7.1,-1.3,.
Cc1cc(C)cc(N(C(C)C(=O)N2CCCC2)S(C)(=O)=O)c1 (centres undefined),.,0.5,.,.,.
CSc1ccccc1NC(=O)c1cc(-c2cccnc2)nc2ccc(Br)cc12,-3.0,-0.2,57.1*,-2.3,i
Nc1cc2ccncc2c2ccccc12,27.9,11.2,52.4*,11.5,i
Oc1ccc(/C=N/Nc2ncnc3nc[nH]c23)cc1,-8.1,3.8,94.9*,1.1,+
COc1ccc(CN(C)C(=O)c2ccccc2Sc2ccccc2C#N)c(OC)c1,.,0.3,.,.,.
COc1cccc(CNC(=O)[C@H](C)NC(=O)C2CCN(S(=O)(=O)c3ccccc3)CC2)c1,.,1.0,.,.,.
Cc1nc(Nc2ccc(C(=O)O)cc2)sc1-c1ccccc1,-3.1,-3.3,56.3*,-1.9,i
CCCCCN(C(=O)CCC(=O)OC(C)C(=O)c1ccc(Cl)cc1)c1c(N)n(CCCC)c(=O)[nH]c1=O (centres undefined),.,0.9,.,.,.
SMILES,Runt-SMMHC FRET,RanGTP-Imp inh,Hck-Nef inh,Runt-CBFb FRET,Hck Nef conf
O=C(Nc1ccc(Cl)cc1)c1cc2nc(-c3ccco3)cc(C(F)(F)F)n2n1,-22.6,4.4,1.9,-4.7,.
O=C(Oc1ccc(Nc2ncnc3ccccc23)cc1)c1cccnc1,2.4,0.4,85.3*,0.8,+
CCc1c(C)c(C#N)c2nc3ccccc3n2c1N(C)C,17.9,.,2.9,9.4,.
O=C(CNC(=O)c1ccc(Cl)cc1)NCC(F)(F)F,-3.3,1.8,7.3,-3.0,.
N#C/C(=C\c1ccc(-c2cccc([N+](=O)[O-])c2)o1)C(=O)Nc1nc(-c2cccs2)cs1,-15.4,-1.6,74.7*,-2.4,+
CCOC(=O)c1c(NC(=O)/C=C/C(=O)O)sc(C)c1-c1ccc(F)cc1,1.1,-3.4,51.3*,-1.4,+
Cc1[nH][nH]c(=O)c1C(c1c(C)[nH][nH]c1=O)c1cn(C)c2ccccc12,-11.6,.,92.2*,-1.9,+
O=C1NCCCc2c1oc1cc(Br)c(O)c(Br)c21,15.7,-4.9,-5.0,10.8,.
O=C(O)CCCCCN1C(=O)/C(=C\c2cn(-c3ccccc3)nc2-c2cccs2)SC1=S,-25.0,-19.9,29.5,-0.4,.
O=C(COc1ccc(Cl)cc1)N(Cc1ccc(F)cc1)C1CCS(=O)(=O)C1 (centres undefined),.,3.6,.,.,.
O=C(/C=C\c1ccco1)NC(=S)Nc1ccccc1O,-9.5,1.9,58.7*,-5.5,i
O=C(NCc1ccc(Cl)cc1)c1cccc2c1C(=O)N(CC1CCCO1)C2 (centres undefined),.,-0.1,.,.,.
Cc1c(OCC(=O)NCc2cccnc2)ccc2c3c(c(=O)oc12)CCC3,.,-2.0,.,.,.
Cc1cccc(NC(=O)c2cc(=O)c3ccccc3o2)c1,.,1.3,.,.,.
CCCc1cc(=O)n2nc(N3CCC(C(=O)NCc4ccco4)CC3)sc2n1,.,-0.6,.,.,.
O=C(OCC(=O)N1CCc2ccccc21)c1ccccn1,-6.9,5.3,16.9,-0.2,.
COCc1[nH][nH]c(=O)c1C=Nc1ccc(Oc2ccccc2)cc1,-2.2,-2.3,91.3*,1.1,+
CCn1c(C)nc2cc(C(=O)N/N=C/c3ccc(O)c(O)c3O)ccc21,13.6,4.2,74.9*,29.1,+
Cc1cc(SCNC(=O)c2ccccc2)nc(C(C)C)n1,15.8,?,25.2,43.1,.
CCOC(=O)/C(O)=C(\C#N)c1nc2ccccc2[nH]1,73.8*,4.5,-10.1,32.9,.
Cc1cc2c(n1-c1ccc(Br)cc1)CC(C)(C)CC2=O,1.4,0.8,99.3*,-3.1,i
CC(=O)OCC1=C(C(=O)O)N2C(=O)C(NC(=O)CCn3nc(C(F)(F)F)c(Br)c3C3CC3)C2SC1 (centres undefined),1.3,3.8,59.9*,1.6,i
Cc1onc(-c2c(F)cccc2Cl)c1C(=O)NC(=S)NC1CCS(=O)(=O)C1 (centres undefined),-0.4,2.4,11.5,-0.7,.
COC(=O)c1c(-c2ccccc2Cl)noc1/C=C/N(C)C,0.8,1.0,58.8*,7.4,+
